In the array DNA melting data of Ke et al. (doi:10.1101/2024.01.08.574731):

Assays:
[1] = melting temperature; fluorescence melt of hairpins on a sequencing array, two-state fit, raised by 9.35 °C to match UV melts; details: sodium 0.088 M
Method in brief: (§1)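 Bootstrapped two-state fits yielded melting temperature and folding enthalpy for library hairpins. Cy3 fluorescence, with annealed Cy3 and quencher oligos, was imaged on a sequenced MiSeq flow cell in 50 mM Na-HEPES pH 8.0, 25 mM NaCl in 2.5 °C steps up to 60 °C, and normalised to pre-quench Cy3 and to control constructs. Four replicates were combined by inverse variance, and fitted temperatures were raised by 9.35 °C to match UV melts.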

[2] = folding enthalpy; higher = less favourable; fluorescence melt of hairpins on a sequencing array, two-state fit; details: sodium 0.088 M
Method in brief: as §1

| Sequence | Tm [1] [°C] | folding enthalpy [2] [kcal/mol] |
| --- | --- | --- |
| GCCAACTCGAAAGAGGGC (((..(((....)))))) | 47.3 | -20.2 |
| GCCAAGGGAAACTTTGGC (((((.(....).))))) | 48.6 | -30.1 |
| GCCAATACGAAAGTAGGC (((..(((....)))))) | 44.2 | -25.6 |
| GCCAATCGAAAGATCGGC (((.(((....))).))) | 49.8 | -35.6 |
| GCCAATCGAAAGATGGGC (((.(((....))).))) | 55.1 | -39.5 |
| GCCAATGCGAAAGCAGGC (((..(((....)))))) | 53 | -21.7 |
| GCCACATCGAAAGATGGC (((..(((....)))))) | 45.5 | -15.2 |
| GCCACCGGAAACGATGGC ((((.((....)).)))) | 52.6 | -44 |
| GCCACCTCGAAAGAGGGC (((..(((....)))))) | 44.5 | -9.58 |
| GCCACGCGAAAGCATCGC ((.(.((....)).).)) | 24 | -7.48 |
| GCCACGCGAAAGCCAGGC (((..((....))..))) | 50.2 | -22.7 |
| GCCACGCGAAAGCCTAGC ((.(.((....)).).)) | 14.4 | -6.53 |
| GCCACGCGAAAGCGAAGC ((..(((....)))..)) | 43.4 | -11.2 |
| GCCACGCGAAAGCGTTGC ((.((((....)))).)) | 57.6 | -20.2 |
| GCCACGGCGAAAGCCGGC (((..(((....)))))) | 49.1 | -7.83 |
| GCCACGGGAAACCACGGC (((..((....))..))) | 46.5 | -34.4 |
| GCCACGGGAAACCATGGC ((((.((....)).)))) | 48.6 | -47.8 |
| GCCACGGGAAACCGCAGC ((..(((....)))..)) | 34.1 | -17.4 |
| GCCACTGGAAACAGCAGC ((..(((....)))..)) | 25.5 | -11.8 |
| GCCACTGGAAACAGCGGC (((.(((....))).))) | 52.9 | -42.6 |
| GCCAGAGGAAACTCTGGC (((((((....))))))) | 69.1 | -44.8 |
| GCCAGCGAAAGCTATGGC ((((((....)))..))) | 55.3 | -21.4 |
| GCCAGCGAAAGCTGAGGC ((((((....)))..))) | 53.5 | -15.5 |

| Sequence | Tm [1] [°C] | folding enthalpy [2] [kcal/mol] |
| --- | --- | --- |
| GCCAGCGGAAACACTGGC (((((.(....).))))) | 52.8 | -39.2 |
| GCCAGGCGAAAGCATAGC ((.(.((....)).).)) | 37.8 | -11.1 |
| GCCAGGCGAAAGCCGCGC ((..(((....)))..)) | 58.4 | -18 |
| GCCAGGCGAAAGCGCGGC (((..((....))..))) | 59.6 | -18.6 |
| GCCAGGCGAAAGCGTAGC ((.(.((....)).).)) | 38.9 | -7.64 |
| GCCAGGCGAAAGCGTTGC ((.(.((....)).).)) | 34.2 | -16.6 |
| GCCAGGCGAAAGCTAGGC (((..((....))..))) | 61.3 | -27.9 |
| GCCAGGCGAAAGCTCGGC (((..((....))..))) | 59.8 | -38.4 |
| GCCAGGCGAAAGCTTAGC ((.(.((....)).).)) | 32.3 | -10.9 |
| GCCAGGGGAAACCCCGAC (.(.(((....))).).) | 32.6 | -9.47 |
| GCCAGGGGAAACCCCGGC (((.(((....))).))) | 59.8 | -38.6 |
| GCCAGGGGAAACCCTAGC ((.((((....)))).)) | 41 | -22.8 |
| GCCAGTCGAAAGACGGGC (((.(((....))).))) | 68.6 | -35 |
| GCCAGTGGAAACACCAGC ((..(((....)))..)) | 33.1 | -13.9 |
| GCCAGTGGAAACACCGGC (((.(((....))).))) | 49.6 | -37.1 |
| GCCAGTGGAAACATTGGC ((((.((....)).)))) | 50.8 | -37 |
| GCCAGTGGAAACGCTGGC (((((.(....).))))) | 61 | -41.8 |
| GCCAGTGGAAACGTTGGC ((((..(....)..)))) | 48.2 | -24.4 |
| GCCATACGAAAGTAGGC (((.(((....)))))) | 52.6 | -28.4 |
| GCCATCACGAAAGTGGGC (((..(((....)))))) | 47.2 | -19.4 |
| GCCATCGAAAGATAAGGC ((((((....)))..))) | 44.8 | -23.5 |
| GCCATCGAAAGATAGGGC ((((((....)))..))) | 44.6 | -27.4 |
| GCCATCGAAAGATGCGGC ((((((....)))..))) | 49.2 | -16.6 |

| Sequence | Tm [1] [°C] | folding enthalpy [2] [kcal/mol] |
| --- | --- | --- |
| GCCATCGAAAGATTGGC ((((((....))).))) | 50.7 | -30.3 |
| GCCATCGAAAGATTTGGC ((((((....)))..))) | 41.3 | -24.1 |
| GCCATGCGAAAGCCTCGC ((.(.((....)).).)) | 34 | -6.86 |
| GCCATGCGAAAGCGCGGC (((..((....))..))) | 59.2 | -20 |
| GCCATGCGAAAGCGTAGC ((.(.((....)).).)) | 37 | -11.2 |
| GCCATGCGAAAGCGTTGC ((.(.((....)).).)) | 43.6 | -18.1 |
| GCCATGTCGAAAGACGGC (((..(((....)))))) | 51.5 | -20.1 |
| GCCATTCGAAAGAAGGC (((.(((....)))))) | 48.1 | -25.6 |
| GCCATTCGAAAGAAGGGC (((.(((....))).))) | 59.4 | -41 |
| GCCATTGGAAACAGTGGC ((((.((....)).)))) | 50.7 | -45.3 |
| GCCCACACGAAAGTGGGC (((..(((....)))))) | 68 | -26.4 |
| GCCCACCGAAAGGTCGGC (((.(((....))).))) | 53.5 | -40.4 |
| GCCCACCGAAAGGTTGGC (((.(((....))).))) | 55.3 | -42.5 |
| GCCCACGAAAGTGCCGGC ((((((....)))..))) | 46.6 | -16.1 |
| GCCCACGAAAGTGCGGC ((((((....))).))) | 63.3 | -29.5 |
| GCCCACGAAAGTGGAGGC ((((((....)))..))) | 52.5 | -15.5 |
| GCCCACGCGAAAGCGGGC (((..(((....)))))) | 61.8 | -11.9 |
| GCCCACGGAAACGCAGGC (((..((....))..))) | 39.6 | -17.8 |
| GCCCACGGAAACGCGAGC ((.(.((....)).).)) | 28 | -14.7 |
| GCCCACGGAAACGTAGGC (((.(((....))).))) | 48.4 | -30.6 |
| GCCCAGCGAAAGCAGAGC ((.(.((....)).).)) | 41.2 | -10.9 |
| GCCCAGCGAAAGCCGCGC ((.(.((....)).).)) | 45.7 | -10.1 |
| GCCCAGCGAAAGCGGCGC ((.(.((....)).).)) | 64.5 | -17 |

| Sequence | Tm [1] [°C] | folding enthalpy [2] [kcal/mol] |
| --- | --- | --- |
| GCCCAGGGAAACCCAGGC (((..((....))..))) | 44.4 | -25.6 |
| GCCCAGGGAAACCCGAGC ((.(.((....)).).)) | 28.3 | -6.87 |
| GCCCAGGGAAACCCGGAC (.((.((....)).)).) | 28.6 | -4.63 |
| GCCCATCGAAAGATTGGC (((.(((....))).))) | 47.8 | -27.3 |
| GCCCATGCGAAAGCAGGC (((..(((....)))))) | 50.8 | -13.8 |
| GCCCATTCGAAAGAAGGC (((..(((....)))))) | 33 | -15.8 |
| GCCCCACGAAAGTGGGC (((.(((....)))))) | 65.5 | -10.9 |
| GCCCCAGGAAACCGAGGC (((.(.(....).).))) | 32.6 | -16.3 |
| GCCCCAGGAAACTGGGAC (.(((((....))))).) | 46.1 | -15.6 |
| GCCCCATCGAAAGATGGC (((..(((....)))))) | 37.9 | -7.75 |
| GCCCCCGAAAGGGCTGGC ((((((....)))..))) | 61.8 | -16.2 |
| GCCCCCGAAAGGGTAGGC ((((((....)))..))) | 55.9 | -23.3 |
| GCCCCCGAAAGGGTGGGC ((((((....)))..))) | 63.2 | -27.8 |
| GCCCCCGCGAAAGCGGGC (((..(((....)))))) | 34.8 | -4.3 |
| GCCCCGCGAAAGCACGGC (((..((....))..))) | 41.6 | -18.3 |
| GCCCCGCGAAAGCCGAGC ((.(.((....)).).)) | 32.1 | -11.3 |
| GCCCCGCGAAAGCCGTGC ((.(.((....)).).)) | 27.7 | -15.5 |
| GCCCCGCGAAAGCGCAGC ((..(((....)))..)) | 40.3 | -7.42 |
| GCCCCGCGAAAGCGGCGC ((.((((....)))).)) | 59.7 | -16.6 |
| GCCCCGCGAAAGCTGCGC ((.(.((....)).).)) | 36.6 | -13.6 |
| GCCCCGCGAAAGCTGGGC ((((.((....)).)))) | 68.8 | -39.2 |
